Measurements from ChEMBL document CHEMBL6182829, “Developing peptide-based fusion inhibitors as an antiviral strategy utilizing coronin 1 as a template” (RSC Med Chem, 2025).
The source made the active and inactive calls. No cut-off for these calls is given here. Where a SMILES comes first, the peptide text is derived from it.

Experiments:
[1] = system: Lipid bilayer; experiment: Reduction of apparent rotational correlation time in DOPC/DOPE/DOPG (60/30/10 mol%) small unilamellar vesicles at 2 to 10 uM by TMA-DPH anisotropy analysis; settings: dose 2-10 µM
Method in brief: (§1)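 Apparent rotational correlation time of TMA-DPH from the Perrin equation, combining steady-state anisotropy and mean lifetime with r0 = 0.4. SUVs at 200 μM lipid with varying peptide, in TES/NaCl/CaCl2/EDTA buffer pH 7.4 at 37 °C; at least three measurements.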

[2] = system: Lipid bilayer; experiment: Binding affinity to DOPC/DOPE/DOPG/CH (40/30/10/20 mol%) small unilamellar vesicles assessed as membrane organization and dynamic by measuring increase in fluorescence intensity at 1:100 compound: lipid concentration by tryptophan fluorescence based spectrofluorometric analysis
Method in brief: (§2)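 Tryptophan fluorescence spectra of the peptide recorded in buffer and with SUVs. Lipid:peptide 100:1, total lipid 200 μM, in 10 mM TES, 100 mM NaCl, 1 mM CaCl2, 1 mM EDTA, pH 7.4. At least three independent measurements averaged.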

[3] = system: Lipid bilayer; experiment: Binding affinity to DOPC/DOPE/DOPG (60/30/10 mol%) small unilamellar vesicles assessed as membrane organization and dynamic by measuring increase in fluorescence intensity at 1:100 compound: lipid concentration by tryptophan fluorescence based spectrofluorometric analysis; method in brief: as §2
[4] = system: Lipid bilayer; experiment: Inhibition of PEG-induced DOPC/DOPE/DOPG/CH (50/30/10/10 mol%) small unilamellar vesicles assessed as lipid mixing at 1:100 compound: lipid concentration preincubated for 10 mins followed by PEG addition by spectrofluorometric analysis (reference value: 67.8 +/- 2.7 %)
Method in brief: (§3)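 Lipid mixing followed as FRET dilution. Vesicles carrying 0.8 mol% NBD-PE and Rh-PE mixed 1:9 with probe-free vesicles at 200 μM lipid. Peptide 2 μM added 10 min before 6% (w/v) PEG at 37 °C. NBD donor intensity rise recorded over time; TX-100 defines complete mixing.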

[5] = system: Lipid bilayer; experiment: Inhibition of PEG-induced DOPC/DOPE/DOPG/CH (50/30/10/10 mol%) small unilamellar vesicles assessed as increase in lipid mixing at 1:100 compound: lipid concentration preincubated for 10 mins followed by PEG addition by spectrofluorometric analysis relative to control; method in brief: as §3
[6] = system: Lipid bilayer; experiment: Inhibition of PEG-induced DOPC/DOPE/DOPG/CH (40/30/10/20 mol%) small unilamellar vesicles assessed as increase in lipid mixing at 1:100 compound: lipid concentration preincubated for 10 mins followed by PEG addition by spectrofluorometric analysis relative to control; method in brief: as §3
[7] = system: Lipid bilayer; experiment: Binding affinity to DOPC/DOPE/DOPG/CH (50/30/10/10 mol%) small unilamellar vesicles assessed as membrane organization and dynamic by measuring increase in fluorescence intensity at 1:100 compound: lipid concentration by tryptophan fluorescence based spectrofluorometric analysis; method in brief: as §2
[8] = system: Lipid bilayer; experiment: Reduction of apparent rotational correlation time in DOPC/DOPE/DOPG/CH (40/30/10/20 mol%) small unilamellar vesicles at 2 to 10 uM by TMA-DPH anisotropy analysis; settings: dose 2-10 µM; method in brief: as §1
[9] = system: Lipid bilayer; experiment: Inhibition of PEG-induced DOPC/DOPE/DOPG (60/30/10 mol%) small unilamellar vesicle assessed as content leakage at 1:100 compound: lipid concentration preincubated for 10 mins followed by PEG addition by fluorescence based analysis (reference value: 11.7 +/- 0.4 %)
Method in brief: (§4)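 Leakage read as loss of fluorescence from vesicles co-encapsulating 8 mM TbCl3 and 80 mM DPA, external probe removed. Lipid 200 μM; peptide 2 μM added 10 min before 6% (w/v) PEG at 37 °C. 100% leakage set with 0.1% (w/v) Triton X-100.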

[10] = system: Lipid bilayer; experiment: Inhibition of PEG-induced DOPC/DOPE/DOPG (60/30/10 mol%) small unilamellar vesicles assessed as content mixing at 1:100 compound: lipid concentration preincubated for 10 mins followed by PEG addition by fluorescence based analysis (reference value: 16.7 +/- 0.6 %)
Method in brief: (§5)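 Content mixing by Tb3+/DPA complex fluorescence. Vesicles loaded with 8 mM TbCl3 or 80 mM DPA, external probe removed by gel filtration. Mixed 1:1 at 200 μM lipid; peptide 2 μM added 10 min before 6% (w/v) PEG, 37 °C. Normalised to co-encapsulated and detergent-treated samples.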

[11] = system: Lipid bilayer; experiment: Disruption of interfacial region in DOPC/DOPE/DOPG (60/30/10 mol%) small unilamellar vesicles at 2 to 10 uM by TMA-DPH based fluorescence anisotropy; settings: dose 2-10 µM
Method in brief: (§6)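 TMA-DPH steady-state anisotropy in SUVs (200 μM total lipid) across a range of peptide concentrations. Excitation 360 nm, emission 428 nm, 5 nm slits. Buffer 10 mM TES, 100 mM NaCl, 1 mM CaCl2, 1 mM EDTA, pH 7.4, 37 °C. Anisotropy from polarised intensities with G-factor correction; mean ± S.E. of at least three measurements.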

[12] = system: Influenza A virus H3N2; experiment: Antiviral activity against Influenza A virus X-31 (H3N2) infected in human A549 cells assessed as reduction in viral M1 protein expression level incubated for 48 hrs post infection by Western blot analysis; type: functional, organism-based
Method in brief: (§7)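 Cells seeded at 0.25 × 10^6 per well and co-infected with virus–peptide mixtures as in the CPE assay. Lysed in RIPA with protease inhibitor 48 h post-infection, protein by BCA. Run on 12% SDS-PAGE, transferred to PVDF, blocked in 3% milk. Probed with anti-M1 (1:1000) and HRP anti-mouse IgG (1:10 000); β-actin as loading control after stripping.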

[13] = system: Lipid bilayer; experiment: Inhibition of PEG-induced DOPC/DOPE/DOPG/CH (50/30/10/10 mol%) small unilamellar vesicles assessed as content mixing at 1:100 compound: lipid concentration preincubated for 10 mins followed by PEG addition by fluorescence based analysis (reference value: 11.4 +/- 0.4 %); method in brief: as §5
[14] = system: Lipid bilayer; experiment: Inhibition of PEG-induced DOPC/DOPE/DOPG/CH (50/30/10/10 mol%) small unilamellar vesicles assessed as content mixing at 1:100 compound: lipid concentration preincubated for 10 mins followed by PEG addition by fluorescence based analysis relative to control; method in brief: as §5
[15] = system: Lipid bilayer; experiment: Disruption of interfacial region in DOPC/DOPE/DOPG/CH (50/30/10/10 mol%) small unilamellar vesicles at 2 to 10 uM by TMA-DPH based fluorescence anisotropy; settings: dose 2-10 µM; method in brief: as §6
[16] = system: Lipid bilayer; experiment: Inhibition of PEG-induced DOPC/DOPE/DOPG/CH (40/30/10/20 mol%) small unilamellar vesicle assessed as content mixing at 1:100 compound: lipid concentration preincubated for 10 mins followed by PEG addition by fluorescence based analysis (reference value: 23.0 +/- 0.9 %); method in brief: as §5
[17] = system: Lipid bilayer; experiment: Inhibition of PEG-induced DOPC/DOPE/DOPG/CH (40/30/10/20 mol%) (20 CH) small unilamellar vesicles fusion assessed as content mixing at 1:100 compound: lipid concentration preincubated for 10 mins followed by PEG addition by spectrofluorometric analysis; method in brief: as §5
[18] = system: Influenza A virus H3N2; experiment: Antiviral activity against Influenza A virus X-31 (H3N2) infected in MDCK cells assessed as inhibition of viral infection preincubated for 48 hrs followed by viral infection for 45 mins by MTT assay; type: functional, organism-based; settings: X-31, MDCK
Method in brief: (§8)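 A549 or MDCK cells seeded 1.5 × 10^4 per well, grown 24 h. Virus premixed with two-fold serial peptide dilutions in serum-free medium with trypsin (2.5 μg ml-1). Cells infected 45 min at 37 °C, washed, then kept 48 h in medium with 0.1% FBS, 0.3% BSA and trypsin. MTT 4 h, absorbance 570 nm. CPE inhibition normalised to cell and virus controls, dose-response fit for EC50; at least 3 sets.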

[19] = system: Lipid bilayer; experiment: Inhibition of PEG-induced DOPC/DOPE/DOPG/CH (50/30/10/10 mol%) small unilamellar vesicles assessed as content leakage at 1:100 compound: lipid concentration preincubated for 10 mins followed by PEG addition by fluorescence based analysis (reference value: 13.6 +/- 0.5 %); method in brief: as §4
[20] = system: Lipid bilayer; experiment: Inhibition of PEG-induced DOPC/DOPE/DOPG/CH (50/30/10/10 mol%) small unilamellar vesicles assessed as content leakage at 1:100 compound: lipid concentration preincubated for 10 mins followed by PEG addition by fluorescence based analysis relative to control; method in brief: as §4
[21] = system: Lipid bilayer; experiment: Inhibition of PEG-induced DOPC/DOPE/DOPG/CH (40/30/10/20 mol%) small unilamellar vesicles assessed as lipid mixing at 1:100 compound: lipid concentration preincubated for 10 mins followed by PEG addition by spectrofluorometric analysis (reference value: 92.7 +/- 3.7 %); method in brief: as §3
[22] = system: Influenza A virus H3N2; experiment: Antiviral activity against Influenza A virus X-31 (H3N2) infected in MDCK cells assessed as reduction in viral M1 protein expression level incubated for 48 hrs post infection by Western blot analysis; type: functional, organism-based; method in brief: as §7
[23] = system: Lipid bilayer; experiment: Inhibition of PEG-induced DOPC/DOPE/DOPG (60/30/10 mol%) small unilamellar vesicles assessed as lipid mixing at 1:100 compound: lipid concentration preincubated for 10 mins followed by PEG addition by spectrofluorometric analysis (reference value: 57.4 +/- 2.2 %); method in brief: as §3
[24] = system: Lipid bilayer; experiment: Reduction of apparent rotational correlation time in DOPC/DOPE/DOPG/CH (50/30/10/10 mol%) small unilamellar vesicles at 2 to 10 uM by TMA-DPH anisotropy analysis; settings: dose 2-10 µM; method in brief: as §1
[25] = system: Lipid bilayer; experiment: Inhibition of PEG-induced DOPC/DOPE/DOPG/CH (40/30/10/20 mol%) small unilamellar vesicles assessed as content leakage at 1:100 compound: lipid concentration preincubated for 10 mins followed by PEG addition by fluorescence based analysis (reference value: 11.1 +/- 0.4 %); method in brief: as §4
[26] = system: Lipid bilayer; experiment: Inhibition of interfacial polarity in DOPC/DOPE/DOPG (60/30/10 mol%) small unilamellar vesicles assessed as decrease in interfacial polarity at 2 to 10 uM by TMA-DPH fluorescence analysis; settings: dose 2-10 µM
Method in brief: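 Interfacial polarity from TMA-DPH mean fluorescence lifetime in SUVs across peptide concentrations. TCSPC with 340 nm pulsed LED excitation, Ludox for IRF, 10 000 peak counts. Multi-exponential fits with χ2 ≤ 1.2; intensity-averaged lifetime. Run at 37 °C, pH 7.4 TES buffer, 200 μM lipid.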

[27] = system: Lipid bilayer; experiment: Disruption of interfacial region in DOPC/DOPE/DOPG/CH (40/30/10/20 mol%) small unilamellar vesicles at 2 to 10 uM by TMA-DPH based fluorescence anisotropy; settings: dose 2-10 µM; method in brief: as §6
[28] = system: Lipid bilayer; experiment: Inhibition of PEG-induced DOPC/DOPE/DOPG/CH (40/30/10/20 mol%) small unilamellar vesicles assessed as content leakage at 1:100 compound: lipid concentration preincubated for 10 mins followed by PEG addition by spectrofluorometric analysis; method in brief: as §4
[29] = system: Influenza A virus H3N2; experiment: Antiviral activity against Influenza A virus X-31 (H3N2) infected in human A549 cells assessed as reduction in virus-induced cytopathic effect preincubated for 48 hrs followed by viral infection for 45 mins by light microscopic analysis; type: functional, organism-based; settings: time 2925.0 min
Method in brief: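 A549 cells infected with virus–peptide mixtures at increasing peptide concentrations, then assessed by light microscopy for cytopathic effect 48 h after infection.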

[30] = system: Influenza A virus H3N2; experiment: Antiviral activity against Influenza A virus X-31 (H3N2) infected in human A549 cells assessed as inhibition of viral infection preincubated for 48 hrs followed by viral infection for 45 mins by MTT assay; type: functional, organism-based; settings: X-31, A549; method in brief: as §8
[31] = system: Influenza A virus H3N2; experiment: Antiviral activity against Influenza A virus X-31 (H3N2) infected in human A549 cells assessed as inhibition of viral infection incubated for 48 hrs post infection by hemagglutination assay (reference value: 4 No unit); type: functional
[32] = system: Lipid bilayer; experiment: Inhibition of PEG-induced DOPC/DOPE/DOPG/CH (40/30/10/20 mol%) small unilamellar vesicles assessed as content mixing at 1:100 compound: lipid concentration preincubated for 10 mins followed by PEG addition by spectrofluorometric analysis relative to control; method in brief: as §5

CC[C@H](C)[C@H](NC(=O)[C@H](CC(C)C)NC(=O)[C@H](C)NC(=O)[C@@H](NC(=O)[C@H](Cc1ccccc1)NC(=O)[C@H](CCCCN)NC(=O)[C@@H]1CCCN1C(=O)[C@H](CC(N)=O)NC(=O)[C@@H](NC(=O)[C@H](C)NC(=O)[C@H](CS)NC(=O)[C@H](Cc1ccccc1)NC(=O)CNC(=O)[C@H](CO)NC(=O)[C@H](CC(=O)O)NC(=O)[C@H](Cc1c[nH]c2ccccc12)NC(=O)[C@@H](NC(=O)[C@@H](N)[C@@H](C)O)[C@@H](C)O)C(C)C)C(C)C)C(=O)N[C@@H](CS)C(=O)N[C@@H](CC(=O)O)C(=O)N[C@@H](Cc1c[nH]c2ccccc12)C(=O)N[C@@H](CO)C(=O)NCC(=O)O (H-TTWDSGFCAVNPKFVALICDWSG-OH)
Activity [1]: Active | Activity [2]: Active | Activity [3]: Active | inhibition [4]: 72.1% | inhibition [5]: 6% | inhibition [6]: 8% | Activity [7]: Active | Activity [8]: Active | inhibition [9]: 8.7% | inhibition [10]: 9.8% | Activity [11]: Active | Activity [12]: Dose-dependent-effect | inhibition [13]: 8.1% | inhibition [14]: 30% | Activity [15]: Active | inhibition [16]: 15.5% | inhibition [17]: Active | EC50 [18]: ~21.6 µM | inhibition [19]: 8.3% | inhibition [20]: 40% | inhibition [21]: 100% | Activity [22]: Dose-dependent-effect | inhibition [23]: 69% | Activity [24]: Active | inhibition [25]: 14.4% | inhibition [26]: Active; Partial Reduction Is Observed | Activity [27]: Active; Less Stiff In Membranes | inhibition [28]: inactive | Activity [29]: Dose-dependent-effect | EC50 [30]: ~20.4 µM | Activity [31]: 0 | inhibition [32]: 33%
